Source: PubChem
Platelet DG rel – inhibitors of platelet dense granule secretion, primary screen, cell-based, MLPCN, human platelets; hit rate 0.22% among 300,000; human platelet-rich plasma, SFLLRN dense granule ATP release, luminescence; AID 1663, 2009; inhibition, %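 (compounds screened at 7.5 µM in platelet-rich plasma)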;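 active means mean replicate score, as percent of positive control, at or above 50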
TAAR1 antagonist – human TAAR1 antagonists, primary screen, Fluo-8 calcium fluorescence, CHO RD-HGA16 cells. hit rate 1.5% among 360,000. AID 624466, 2012. Trace amine-associated receptor 1 (Homo sapiens), Q96RJ0. inhibition, % at 3 µM. antagonist;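 active means inhibition above a per-plate cutoff, the mean inhibition of test compounds on that plate plus 3 SD, cut at about 49% in these data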;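 further: 0% = DMSO plus EC80 beta-PEA response and 100% = DMSO alone without agonist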
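Material: RD-HGA16 CHO cells with stable hTAAR1 and Gα16; Dosing: single nominal final test compound concentration of 3 µM; Schedule: seeding 17-24 h prior, 75-min 37 °C, 30-min RT dye loading; Detection: kinetic Fluo-8 calcium fluorescence measurement; Measure: % inhibition from peak post-agonist over basal fluorescence ratio; Benchmarks: vehicle and agonist controls.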
TAAR1 ag – human TAAR1 agonists, primary screen, Fluo-8 calcium fluorescence, CHO RD-HGA16 cells | Trace amine-associated receptor 1 (Homo sapiens), Q96RJ0 | vehicle wells 0%, saturating PEA agonist 100% | activation, % at 3 µM | hit rate 0.99% among 360,000;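 active means activation above the mean activation of all test compounds in the run plus 3 SD, cut at about 38% in these data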
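Test system: RD-HGA16 (CHO) cells co-expressing Gα16 and hTAAR1 | Doses: Single dose, 3 µM | Schedule: 17-24 h seeding, 75 min 37 °C dye, 30 min RT | Evaluation: % activation from peak over basal fluorescence ratio, DMSO-to-PEA scaled | Technique: Kinetic Fluo-8 calcium fluorescence | Benchmarks: Low control DMSO, high control PEA (EC100)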
VLA-4 inh – inhibition in human VLA-4 binding assay, primary screen, VLA-4 allosteric modulator project, MLPCN library, flow cytometry, VLA-4 expressing cells; ligand binding flow cytometry; inhibition, % (about 7 µM as worked out from the volumes in the protocol); hit rate 0.2% among 330,000; AID 2557, 2010; in the data active means inhibition above about 50%
Target sequence (P13612 whole entry, looked up): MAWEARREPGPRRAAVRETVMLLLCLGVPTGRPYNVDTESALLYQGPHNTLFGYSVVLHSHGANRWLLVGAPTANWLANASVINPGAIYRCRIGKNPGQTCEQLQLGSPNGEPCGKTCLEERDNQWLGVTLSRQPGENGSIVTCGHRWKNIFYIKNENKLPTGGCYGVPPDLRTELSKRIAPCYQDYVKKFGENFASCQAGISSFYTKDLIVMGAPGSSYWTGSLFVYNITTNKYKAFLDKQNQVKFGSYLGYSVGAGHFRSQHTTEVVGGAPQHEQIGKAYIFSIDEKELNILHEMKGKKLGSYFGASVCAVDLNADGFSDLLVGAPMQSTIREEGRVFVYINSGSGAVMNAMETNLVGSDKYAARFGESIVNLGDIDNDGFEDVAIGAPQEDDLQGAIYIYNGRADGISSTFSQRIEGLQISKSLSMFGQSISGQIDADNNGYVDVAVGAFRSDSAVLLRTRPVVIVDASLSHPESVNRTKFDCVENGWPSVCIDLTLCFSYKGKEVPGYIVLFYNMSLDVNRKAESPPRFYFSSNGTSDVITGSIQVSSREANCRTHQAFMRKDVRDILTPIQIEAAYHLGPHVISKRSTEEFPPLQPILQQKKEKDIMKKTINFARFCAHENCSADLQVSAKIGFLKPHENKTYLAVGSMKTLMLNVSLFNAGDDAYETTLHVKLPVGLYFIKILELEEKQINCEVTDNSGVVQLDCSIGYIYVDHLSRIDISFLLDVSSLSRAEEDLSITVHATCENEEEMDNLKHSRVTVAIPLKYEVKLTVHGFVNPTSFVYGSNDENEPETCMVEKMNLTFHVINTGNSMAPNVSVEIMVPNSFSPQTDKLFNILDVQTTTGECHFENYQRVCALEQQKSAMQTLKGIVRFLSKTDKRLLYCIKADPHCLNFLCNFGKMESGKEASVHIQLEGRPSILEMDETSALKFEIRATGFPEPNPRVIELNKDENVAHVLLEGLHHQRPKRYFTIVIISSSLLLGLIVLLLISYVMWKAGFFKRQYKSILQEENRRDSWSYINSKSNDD
Rce1 inhib – yeast Rce1p protease inhibitors, primary screen, biochemical, fluorescence, cell-free homogeneous | yeast membranes, quenched prenylated peptide cleavage fluorescence | calls only | hit rate 0.27% among 290,000 | AID 2563, 2010;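 active means fall in fluorescence gain of 50% or more versus controls, with final raw signal at or below 3038400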;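 further: plate controls were neutral control wells for no effect and wells lacking membranes for full effect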
TAAR1 ag conf – human TAAR1 agonists, retest of hits, confirmation, Fluo-8 calcium fluorescence, CHO RD-HGA16 cells. shares compounds with TAAR1 ag. scaled: DMSO 0%, maximal phenethylamine 100%. activation, % at 3 µM. hit rate 82% among 2,400;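 active means activation above a cutoff set at the run's mean compound activation plus 3 SD, cut at about 39% in these data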
Ga16 nonsel ag – nonselective calcium mobilization agonists, CHO-Ga16 cells, counter-screen for hTAAR1 agonist project, cell-based, fluorescence, CHO-Ga16 parental line | activation, % at 3 µM | hit rate 50% among 2,400 | Fluo-8 calcium fluorescence; normalized to maximal ATP response, DMSO zero | shares compounds with TAAR1 ag;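 active means activation above the run cutoff, the mean activation over all tested wells plus 3 SD, cut at about 12% in these data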;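 further: 0% = DMSO wells and 100% = maximal ATP response on the peak over basal ratio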
TAAR1 desensitize – TAAR1 desensitization by agonist hits, confirmation, counter-screen for TAAR1 agonist project, cell-based, fluorescence, tachyphylaxis; shares compounds with TAAR1 ag; CHO RD-HGA16 hTAAR1, Fluo-8 calcium, beta-PEA response inhibition; inhibition, % at 3 µM; hit rate 46% among 2,400; AID 651951, 2012;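 active means inhibition above the run cutoff, the mean inhibition of all test compounds plus 3 SD, cut at about 49% in these data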;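 further: beta-PEA stimulus applied at its EC80; loss of beta-PEA calcium signal after compound pretreatment read as receptor desensitization; 0% = DMSO with beta-PEA at EC80 and 100% = DMSO alone without agonist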
Ga16 antag count – inhibition of ATP-evoked calcium response in CHO-Ga16 cells, counter-screen for TAAR1 agonist project, cell-based, fluorescence; CHO-Ga16 ATP-induced calcium, Fluo-8 fluorescence; shares compounds with TAAR1 ag; inhibition, % at 3 µM; hit rate 39% among 2,400;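 active means inhibition above the plate's mean compound inhibition plus 3 SD, computed per plate, cut at about 22% in these data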;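 further: 0% = EC80 ATP with DMSO and 100% = DMSO wells without ATP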
The depositor's hits bear a star; i = inactive; · = not tested or not shown. Compounds with a hit are over-represented: about 2.6% of the library has one in this group of screens.

SMILES	Platelet DG rel	TAAR1 antagonist	TAAR1 ag	VLA-4 inh	Rce1 inhib	TAAR1 ag conf	Ga16 nonsel ag	TAAR1 desensitize	Ga16 antag count
CCOC(=O)C1(C)CCCN(C(=O)c2cccnc2SC)C1 (stereo not drawn)	·	-16.0	-0.1	·	·	·	·	·	·
COc1cccc(OCc2cc(C(=O)N(C)Cc3nc4ccccc4[nH]3)no2)c1	4.3	7.7	3.1	1.6	i	·	·	·	·
COc1cc(CNc2ncnc3c2ncn3[C@H]2CN(Cc3ccncc3)C[C@@H](CO)O2)cc(OC)c1OC	·	4.9	0.5	·	·	·	·	·	·
Cc1cc(C)cc(OCC(=O)Nc2ccc3c4c(cccc24)CC3)c1	4.2	81.2*	101.7*	-0.8	i	33.8	0.4	21.4	1.2
CC1(C)NC(=O)N(CC(O)CN2C(=O)NC(C)(C)C2=O)C1=O	6.7	0.6	12.3	-18.7	i	·	·	·	·
CC(=O)c1c(NCCc2ccccc2)nc(=S)n(-c2ccccc2)c1C	-7.0	11.7	49.7*	14.6	i	70.6*	18.1*	23.9	6.5
COc1ccc2cc(/C=C/C(=O)N3CCN(CC(=O)N4CCCCCC4)CC3)ccc2c1	-6.6	·	·	3.0	·	·	·	·	·
Cc1cc(N/N=C/c2cccc(Cl)c2)nc(NCc2ccccc2)n1	-4.1	-7.3	23.7	5.5	i	·	·	·	·
O=C(O)CCc1ccc(-c2cccs2)n1CCc1ccccc1	2.6	32.2	62.4*	26.3	i	82.9*	0.0	72.6*	4.5
O=C(NCCN1CCC(n2c(=O)[nH]c3cc(Cl)ccc32)CC1)c1ccc(F)cc1	·	10.6	4.5	·	·	·	·	·	·
COc1ccc(NC(=O)Cc2ccc(Cl)cc2Cl)cn1	0.9	1.5	56.4*	0.8	i	24.1	7.3	13.1	7.7
N#CCC(C(=O)c1cccnc1)c1ccccc1 (stereo not drawn)	·	-18.2	1.1	·	·	·	·	·	·
COc1ccc(/C=N/NC(=O)c2nnn(-c3nonc3N)c2-c2cccc(OC)c2)cc1	17.4	74.8*	149.3*	-3.2	i	120.9*	86.5*	72.0*	32.2*
CCOC(=O)c1nc2sc3c(c2c(=O)[nH]1)CCC(C)C3 (stereo not drawn)	13.0	3.0	-4.4	0.3	i	·	·	·	·
COc1ccc(OCC(=O)NCCCCCCNC(=O)COc2ccc(OC)cc2)cc1	16.8	-11.1	1.0	-18.7	i	·	·	·	·
COC(=O)c1cnc(Nc2nc(CN)cs2)nc1C(F)(F)F	·	-23.2	20.0	·	·	·	·	·	·
COCCCn1c(=O)c2ccccc2n(CC(=O)N2CCCc3ccccc32)c1=O	19.6	20.6	-1.6	2.6	·	·	·	·	·
O=S(=O)(NCCN1CCCC1)c1ccc(Br)cc1	-2.6	-0.8	5.7	-6.7	i	·	·	·	·
O=C(O)CC(NC(=O)C1c2ccccc2Oc2ccccc21)c1ccc(OC2CCCC2)cc1 (stereo not drawn)	-3.2	-12.1	57.6*	-4.2	i	82.9*	49.0*	12.1	0.5
COc1cc(/C=C2\SC(=Nc3ccc(Cl)c(C(=O)O)c3)NC2=O)c(Br)c(Br)c1O	-0.1	76.0*	98.1*	-29.4	i	49.1*	57.9*	57.0*	70.2*
CCC(=O)c1ccc(OC(=O)c2ccc(Br)o2)cc1	-0.2	83.7*	123.3*	-0.9	·	76.0*	71.0*	63.5*	50.8*
Cc1cc(=O)n(C(C)Cc2ccccc2)n1C(C)Cc1ccccc1 (stereo not drawn)	·	-13.0	2.9	·	·	·	·	·	·
CC[C@@H](C(=O)[C@@H](C)[C@@H](O)[C@H](C)CCc1ccc(C)c(O)c1C(=O)O)[C@H]1O[C@](CC)([C@H]2CC[C@](O)(CC)[C@H](C)O2)C[C@@H]1C	-0.3	67.3*	76.5*	1.8	i	73.0*	64.6*	73.4*	52.3*
CC(=O)OCC1OC(n2cc(F)c(=O)[nH]c2=O)C(OC(C)=O)C1OC(C)=O (stereo not drawn)	-2.0	-27.9	1.8	1.9	i	·	·	·	·
CCC(C)(C)NC(=O)C1CCC(CNS(=O)(=O)c2cccc3nsnc23)CC1 (stereo not drawn)	5.4	·	·	-3.0	i	·	·	·	·
SMILES	Platelet DG rel	TAAR1 antagonist	TAAR1 ag	VLA-4 inh	Rce1 inhib	TAAR1 ag conf	Ga16 nonsel ag	TAAR1 desensitize	Ga16 antag count
CCCCc1c(Cc2cccc(F)c2)ncn1CCc1ccccc1OC	·	31.9	48.3*	·	·	48.1*	11.1	50.3*	32.8*
CN1/C(=C\C(=O)COC(=O)c2ccco2)C(C)(C)c2ccccc21	4.2	-10.7	7.1	-111.6	i	·	·	·	·
COc1cc2[nH]c(C(=O)N3CCc4ccccc4C3)cc2c(OC)c1OC	2.7	-12.0	44.1*	-0.1	i	71.9*	4.7	16.9	7.6
O=C(CSc1nccn1Cc1ccc(F)cc1)NC1CCCCC1	·	-1.8	2.9	·	·	·	·	·	·
CCCc1nc2nc(C)c(NS(=O)(=O)c3ccc(C4CCCCC4)cc3)c(=O)n2[nH]1	11.2	-30.3	2.4	-4.4	·	·	·	·	·
C[C@@H]1CN([C@H](C)CO)C(=O)c2cc(Br)cnc2O[C@@H]1CN(C)Cc1ccc(-c2ccccc2)cc1	·	-16.6	-0.6	·	·	·	·	·	·
COc1cc2c(c(OC)c1OC)C1(CCCCC1)CC2NCC=C(C)C (stereo not drawn)	·	0.0	49.5*	·	·	11.8	0.9	-9.6	0.7
CC(C)NC(=O)N1c2ccccc2Sc2ccccc21	7.2	-9.5	2.1	-3.4	i	·	·	·	·
Oc1ccc(CN2CCc3ccccc3C2)c2cccnc12	5.9	61.7*	80.5*	12.5	i	76.9*	-0.1	23.5	6.2
Cn1cc(CN2CCc3ccccc3C2)c2ccccc21	4.0	20.9	66.9*	4.5	i	84.6*	1.4	41.0	3.8
Cc1ccnc(N/C=C(\C#N)c2nc(-c3cccc(Br)c3)cs2)c1	-5.9	67.8*	123.6*	-339.8	i	77.2*	85.7*	67.7*	62.7*
Cc1ccc(Cn2c(CN(C)Cc3ccccc3)nc3c2c(=O)n(C)c(=O)n3C)cc1	-2.2	-0.3	70.1*	-8.5	i	39.9*	26.4*	19.4	20.0
